Results published in ChEMBL document CHEMBL2413001, “Exploring pyrimidine-substituted curcumin analogues: design, synthesis and effects on EGFR signaling” (Bioorg Med Chem, 2013).
Calls of active or inactive are those of the source. The calls are words filed in the database; no cut-off is given here.

Assays:
HT-29 [1] = assay: Cytotoxicity against human HT-29 cells assessed as growth inhibition after 48 hrs by resazurin assay; type: functional, cell-based; conditions: for IC50: HT-29, 48 h
Method in brief: (§1)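 HCT116 or HT29 seeded at 2000 cells/well, grown 24 h, then given fresh complete McCoy's 5A (5% FBS, 0.1% DMSO final) containing serial compound concentrations for 48 h. Resazurin was added for 16 h and fluorescence read at ex 544/em 595 nm as a measure of living cells. IC50 was calculated by the Logit approach; values are mean ± SD.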

HCT-116 [2] = assay: Cytotoxicity against human HCT116 cells assessed as growth inhibition after 48 hrs by resazurin assay; type: functional, cell-based; conditions: for IC50: HCT-116, 48 h; method in brief: as §1
HCT-116 [3] = assay: Induction of apoptosis in human HCT116 cells assessed as ratio of Bax to Bcl-2 expression at 20 uM after 72 hrs by Western blot analysis relative to control; type: functional
Method in brief: (§2)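 HCT116 only, seeded at 8 × 10⁴ cells/ml in 15 cm dishes for 24 h, then treated for 72 h at 20 µM or at 5, 10 and 20 µM. Lysed in Triton lysis buffer (pH 7.5) with inhibitors, sonicated, and protein assayed by BCA. Western blots were developed by ECL. Band intensities were normalized to β-actin, as means of three independent experiments; the Bax/Bcl-2 ratio was expressed relative to untreated control.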

HCT-116 [4] = assay: Induction of apoptosis in human HCT116 cells assessed as increase in Bax expression at 20 uM after 72 hrs by Western blot analysis; type: functional, cell-based; method in brief: as §2
HCT-116 [5] = assay: Induction of apoptosis in human HCT116 cells assessed as reduction in Bcl-2 expression at 20 uM after 72 hrs by Western blot analysis; type: functional, cell-based; method in brief: as §2
HCT-116 [6] = assay: Induction of apoptosis in human HCT116 cells assessed as effect on HSP-70 expression at 20 uM after 72 hrs by Western blot analysis; type: functional, cell-based; method in brief: as §2
HCT-116 [7] = assay: Induction of apoptosis in human HCT116 cells assessed as effect on HSP-90 expression at 20 uM after 72 hrs by Western blot analysis; type: functional, cell-based; method in brief: as §2
HCT-116 [8] = assay: Induction of apoptosis in human HCT116 cells assessed as PARP cleavage at 20 uM after 72 hrs by Western blot analysis; type: functional, cell-based; method in brief: as §2
HCT-116 [9] = assay: Induction of apoptosis in human HCT116 cells assessed as caspase-3 activation at 20 uM after 72 hrs by Western blot analysis; type: functional, cell-based; method in brief: as §2
[10] = target: Epidermal growth factor receptor (Homo sapiens) (UniProt P00533); assay: Inhibition of EGFR signaling in human HCT116 cells assessed as effect on CDK2 expression at 20 uM after 24 hrs by Western blot analysis; type: cell-based; conditions: HCT-116
Sequence of Epidermal growth factor receptor (Homo sapiens) (P00533 whole entry): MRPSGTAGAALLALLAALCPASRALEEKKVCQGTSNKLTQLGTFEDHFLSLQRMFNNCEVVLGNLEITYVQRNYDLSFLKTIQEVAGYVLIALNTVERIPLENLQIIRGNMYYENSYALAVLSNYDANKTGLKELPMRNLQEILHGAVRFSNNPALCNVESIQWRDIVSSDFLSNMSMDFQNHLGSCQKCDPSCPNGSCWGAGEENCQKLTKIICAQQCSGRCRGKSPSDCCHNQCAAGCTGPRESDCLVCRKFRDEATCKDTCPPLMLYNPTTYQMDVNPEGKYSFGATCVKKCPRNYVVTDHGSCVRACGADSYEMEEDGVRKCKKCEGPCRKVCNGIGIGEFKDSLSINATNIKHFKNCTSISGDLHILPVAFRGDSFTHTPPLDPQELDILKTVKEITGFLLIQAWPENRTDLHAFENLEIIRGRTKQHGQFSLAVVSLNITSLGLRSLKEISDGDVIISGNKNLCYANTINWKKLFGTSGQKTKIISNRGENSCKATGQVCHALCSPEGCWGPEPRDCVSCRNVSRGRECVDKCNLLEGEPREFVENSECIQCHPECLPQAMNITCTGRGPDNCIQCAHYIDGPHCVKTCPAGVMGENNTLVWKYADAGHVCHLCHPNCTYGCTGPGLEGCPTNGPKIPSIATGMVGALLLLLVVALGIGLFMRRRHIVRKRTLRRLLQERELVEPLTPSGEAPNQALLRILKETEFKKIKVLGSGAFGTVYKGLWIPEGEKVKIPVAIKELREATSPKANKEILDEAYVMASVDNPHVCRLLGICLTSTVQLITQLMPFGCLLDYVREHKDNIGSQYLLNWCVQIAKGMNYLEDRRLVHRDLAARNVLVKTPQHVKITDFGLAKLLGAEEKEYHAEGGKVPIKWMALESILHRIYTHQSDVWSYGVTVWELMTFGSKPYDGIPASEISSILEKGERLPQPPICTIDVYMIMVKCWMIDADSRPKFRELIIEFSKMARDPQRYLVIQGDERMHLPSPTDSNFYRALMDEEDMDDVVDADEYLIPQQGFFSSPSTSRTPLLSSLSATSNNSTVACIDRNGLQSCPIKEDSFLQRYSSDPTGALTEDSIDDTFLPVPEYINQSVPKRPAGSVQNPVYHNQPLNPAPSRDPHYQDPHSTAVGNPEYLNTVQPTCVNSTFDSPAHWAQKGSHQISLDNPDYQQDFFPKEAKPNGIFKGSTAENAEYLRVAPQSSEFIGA

[11] = target: Epidermal growth factor receptor (Homo sapiens) (UniProt P00533); assay: Inhibition of EGFR signaling in human HCT116 cells assessed as effect on CDK4 expression at 20 uM after 24 hrs by Western blot analysis; type: cell-based; conditions: HCT-116
[12] = target: Epidermal growth factor receptor (Homo sapiens) (UniProt P00533); assay: Inhibition of EGFR signaling in human HCT116 cells assessed as inhibition of Rb expression at 20 uM after 24 hrs by Western blot analysis; type: cell-based; conditions: HCT-116
[13] = target: Epidermal growth factor receptor (Homo sapiens) (UniProt P00533); assay: Inhibition of EGFR signaling in human HCT116 cells assessed as inhibition of cyclin E1 expression at 20 uM after 24 hrs by Western blot analysis; type: cell-based; conditions: HCT-116
[14] = target: Epidermal growth factor receptor (Homo sapiens) (UniProt P00533); assay: Inhibition of EGFR signaling in human HCT116 cells assessed as inhibition of cyclin D1 expression at 20 uM after 24 hrs by Western blot analysis; type: cell-based; conditions: HCT-116
[15] = target: Epidermal growth factor receptor (Homo sapiens) (UniProt P00533); assay: Inhibition of EGFR signaling in human HCT116 cells assessed as induction of p21 WAF-1/CIP-1 expression at 20 uM after 24 hrs by Western blot analysis relative to control; type: cell-based; conditions: HCT-116
HT-29 [16] = assay: Cell cycle arrest in human HT-29 cells assessed as increase in G2/M population at 20 uM after 24 hrs by flow cytometry relative to control; type: functional
Method in brief: (§3)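 HCT116 or HT29 cells seeded at 4 × 10⁴ cells/ml in 6-well plates and left 24 h to attach, then exposed for 24 h in complete McCoy's 5A (5% FBS) with 0.1% DMSO final, at 5, 10 or 20 µM. Floating and trypsinized cells were pooled, PBS-washed, fixed overnight in 70% ethanol at 4 °C and stained with PI/RNase for 15 min at room temperature. Flow DNA content gave G0/G1, S and G2/M fractions as fold of control, from three independent assays.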

HCT-116 [17] = assay: Cell cycle arrest in human HCT116 cells assessed as increase in G2/M population at 20 uM after 24 hrs by flow cytometry relative to control; type: functional; method in brief: as §3
HCT-116 [18] = assay: Inhibition of EGFR protein expression in human HCT116 cells at 20 uM after 72 hrs by Western blot analysis; type: functional, cell-based
Method in brief: (§4)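 HCT116 or HT29 seeded at 8 × 10⁴ cells/ml in 15 cm dishes for 24 h, then treated for 72 h at 20 µM or at 5, 10 and 20 µM. Whole-cell lysates were made in Tris-HCl/NaCl/Triton buffer with phosphatase and protease inhibitors (pH 7.5), sonicated and cleared at 10,000g; protein was measured by BCA. Blots were blocked in 5% milk/TBST and developed by ECL. P-EGFR(Tyr1068) and total EGFR bands were normalized to β-tubulin, as means of three experiments.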

HT-29 [19] = assay: Inhibition of EGFR protein expression in human HT-29 cells at 20 uM after 72 hrs by Western blot analysis; type: functional, cell-based; method in brief: as §4
[20] = target: Epidermal growth factor receptor (Homo sapiens) (UniProt P00533); assay: Inhibition of EGFR phosphorylation at Tyr1068 residue in human HCT116 cells at 20 uM after 72 hrs by Western blot analysis; type: cell-based; conditions: HCT-116; method in brief: as §4
[21] = target: Epidermal growth factor receptor (Homo sapiens) (UniProt P00533); assay: Inhibition of EGFR phosphorylation at Tyr1068 residue in human HT-29 cells at 20 uM after 72 hrs by Western blot analysis; type: cell-based; method in brief: as §4

Structure (SMILES): CCCNc1nc(/C=C/c2cc(OC)c(OC)c(OC)c2)cc(/C=C/c2cc(OC)c(OC)c(OC)c2)n1
- IC50 (HT-29 [1]): > 100 µM
- growth inhibition (GI) (HCT-116 [2]): Dose-dependent effect
- IC50 (HCT-116 [2]): 21.9 µM

Structure (SMILES): COc1ccc(/C=C/c2cc(/C=C/c3ccc(OC)c(OC)c3)nc(NCCCO)n2)cc1OC
- growth inhibition (GI) (HT-29 [1]): Dose-dependent effect
- IC50 (HT-29 [1]): 12.8 µM
- growth inhibition (GI) (HCT-116 [2]): Dose-dependent effect
- IC50 (HCT-116 [2]): 9.9 µM

Structure (SMILES): CCNc1nc(/C=C/c2ccc(OC)c(OC)c2)cc(/C=C/c2ccc(OC)c(OC)c2)n1
- Ratio (HCT-116 [3]): 1.57
- Activity (HCT-116 [4]): Active
- Activity (HCT-116 [5]): Active
- Activity (HCT-116 [6]): inactive
- Activity (HCT-116 [7]): inactive
- Activity (HCT-116 [8]): inactive
- Activity (HCT-116 [9]): inactive
- inhibition [10]: inactive
- inhibition [11]: inactive
- inhibition [12]: inactive
- inhibition [13]: inactive
- inhibition [14]: inactive
- fold change (FC) [15]: 20
- fold change (FC) (HT-29 [16]): 1.1
- fold change (FC) (HCT-116 [17]): 1.03
- inhibition (HCT-116 [18]): inactive
- inhibition (HT-29 [19]): inactive
- inhibition [20]: inactive
- inhibition [21]: inactive
- growth inhibition (GI) (HT-29 [1]): Dose-dependent effect
- IC50 (HT-29 [1]): 38.5 µM
- growth inhibition (GI) (HCT-116 [2]): Dose-dependent effect
- IC50 (HCT-116 [2]): 46.4 µM
